GalR3 antag = antagonists of human GalR3; HEK293 GalR3-CNG cAMP membrane potential fluorescence; galR3 body fused to GalR1 C-terminus; inhibition, % at 3 µM; 360,000 tested, 0.44% active;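 active means inhibition above the screen-wide average plus 3 SD, cut at about 13% in these data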;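 further: forskolin and galanin both at EC90 stimulate the cells; cAMP rise reported by CNG channel membrane potential dye signal; 0% = forskolin plus galanin with DMSO and 100% = forskolin alone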
Target sequence (O60755 1-299 limits assumed): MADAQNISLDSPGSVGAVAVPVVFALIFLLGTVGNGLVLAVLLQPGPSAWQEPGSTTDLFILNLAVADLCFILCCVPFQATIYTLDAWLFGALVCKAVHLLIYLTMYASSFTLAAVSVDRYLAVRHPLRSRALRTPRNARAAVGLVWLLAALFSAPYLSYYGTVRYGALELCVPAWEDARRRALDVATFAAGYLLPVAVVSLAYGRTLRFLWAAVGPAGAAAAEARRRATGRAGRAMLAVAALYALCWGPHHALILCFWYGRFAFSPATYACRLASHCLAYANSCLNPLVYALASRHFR
ASAP1 GAP inh = blocks human ASAP1-stimulated Arf1 GTP hydrolysis; GDP FP detection; inhibition, % at 16.5 µM; 360,000 tested, 0.19% active; AID 624377; in the data active means inhibition above about 25%;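 further: 0% = vehicle with enzyme and substrate and 100% = no enzyme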
Target sequence (Q9ULH1 325-724 limits assumed): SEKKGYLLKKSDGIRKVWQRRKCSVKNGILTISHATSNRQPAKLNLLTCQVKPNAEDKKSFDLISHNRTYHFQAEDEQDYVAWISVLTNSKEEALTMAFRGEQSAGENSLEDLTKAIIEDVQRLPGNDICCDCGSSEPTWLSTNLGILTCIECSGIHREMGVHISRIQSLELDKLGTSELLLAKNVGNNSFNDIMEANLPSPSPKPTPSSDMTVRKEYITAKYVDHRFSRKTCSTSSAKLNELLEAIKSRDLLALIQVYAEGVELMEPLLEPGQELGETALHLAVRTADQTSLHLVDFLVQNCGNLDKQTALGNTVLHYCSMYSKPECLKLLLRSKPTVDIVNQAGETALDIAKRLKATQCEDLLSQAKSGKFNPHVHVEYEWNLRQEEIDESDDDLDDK
Rin1-Abl PPI inh = blocks binding of human Rin1 to Abl; TR-FRET Rin1/Abl binding, biochemical; inhibition, % at 7.35 µM; 360,000 tested, 0.4% active; in the data active means inhibition above about 5%, passing the limit was not always enough
ARFGAP1 inh = rat ARFGAP1 inhibition; Q62848; Arfgap1-stimulated ARF1 GTP hydrolysis, GDP FP detection; inhibition, % at 16.5 µM; 360,000 tested, 0.26% active;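 active means inhibition above a per-plate limit, mean inhibition of low control wells plus 3 SD, cut at about 25% in these data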;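 further: 0% = DMSO wells with enzyme and 100% = wells lacking Arfgap1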
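Material: rat Arfgap1 GAP domain (His6, aa 1-136), purified enzyme. Also added: human ARF1(Δ1-17)-GTP substrate. Compound dosing: 16.5 µM single point, 1.26% DMSO. Timing: enzyme reaction 120 min at 25 °C after 20 min preincubation. Signal: GDP detection by fluorescence polarization. Read-out basis: percent inhibition of GAP-stimulated GDP formation, scaled between DMSO and no-Arfgap1 medians.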
ASAP1 GAP conf = ASAP1 inhibition confirmed | shares compounds with ASAP1 GAP inh | ASAP1-stimulated Arf1 GTPase, GDP fluorescence polarization | inhibition, % at 16.5 µM | 620 tested, 37% active;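 active means mean inhibition over triplicates exceeds the hit threshold derived for the earlier primary screening run, cut at about 25% in these data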
ARFGAP1 confirm = rat ARFGAP1 inhibition, confirmed | 890 tested, 30% active | inhibition, % at 16.5 µM | shares compounds with ARFGAP1 inh | ARFGAP1-stimulated ARF1 GTP hydrolysis, GDP tracer FP;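 active means average inhibition over triplicates above the hit cutoff set in the earlier primary screen, cut at about 25% in these data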;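 further: 0% = Arfgap1 plus ARF1-GTP with DMSO and 100% = wells lacking Arfgap1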
Active calls of the source: *; x = no result shown; + = active, no number. Shown are actives, neighbours in structure and some others; about 1.2% of the full set was active somewhere.

SMILES | GalR3 antag | ASAP1 GAP inh | Rin1-Abl PPI inh | ARFGAP1 inh | ASAP1 GAP conf | ARFGAP1 confirm
COc1ccc(Cl)cc1C(=O)Nc1cccc(-c2ccc3nncn3n2)c1 | 2 | 191* | 2 | + | 196* | +
Cc1cc(C)cc(NC(=O)c2ccc(CNc3c(N4CCCC4)c(=O)c3=O)cc2)c1 | -6 | -3 | 0 | -5 | x | x
COC(=O)c1sccc1OCc1cccc(OC)c1 | 4 | 0 | -1 | 3 | x | x
COC(=O)C1=C(C)N(C)C(=NCc2ccc3c(c2)OCO3)NC1c1cccc(C(F)(F)F)c1 (stereo not given) | 2 | -15 | x | 6 | x | x
COc1cccc(CNC(=O)[C@H]2CCCN2C(=O)[C@H]2CCCN2C(=O)c2ccc(C)c(C)c2)c1 | -7 | 2 | x | -8 | x | x
O=C1NC(=S)S/C1=C\C=C\c1ccc([N+](=O)[O-])o1 | -6 | 29* | 0 | 8 | 11 | x
Cc1cc2c(c(=O)o1)[C@@]1(C(=O)N(C)c3cccc(Br)c31)C1=C(CCCC1=O)O2 | 1 | -5 | x | 3 | x | x
COC(=O)C1=C(C)N(Cc2cccc(C(F)(F)F)c2)C(=NCc2cc(OC)c(OC)c(OC)c2)NC1c1cccc(F)c1 (stereo not given) | -1 | 2 | x | 11 | x | x
C/C(=N\NC(=O)c1cc(-c2cccc([N+](=O)[O-])c2)n[nH]1)c1ccccc1O | 1 | 136* | 0 | 54* | 150* | 152*
CC1N(O)C(c2ccc(Cl)cc2Cl)N(O)C1(C)C (stereo not given) | -3 | 25* | 1 | 5 | 5 | x
Cc1cc2cc(CNC(=O)Nc3ccc(Cl)c(Cl)c3)ccc2n1C | x | 42* | -3 | 74* | 14 | 8
CN1CCN(c2ccc(S(=O)(=O)N3CCCCC3)cc2NC(=O)/C=C/c2ccc(OC(F)F)cc2)CC1 | 4 | 25* | 2 | 14 | 19 | x
O=C(/C=C(\Nc1cc(Cl)c(Cl)c(Cl)c1)c1ccccc1)c1ccccc1 | -5 | 6 | x | -1 | x | x
O=C1C(N2CCOCC2)=C(n2nnc3ccccc32)C(=O)c2ccccc21 | -5 | 44* | -12 | 31* | 10 | 3
O=c1c2ccccc2nnn1Cc1ccco1 | -6 | -8 | x | -2 | x | x
O=C(Nc1cccc(S(=O)(=O)NCc2ccco2)c1)c1cc(-c2ccc(F)cc2)nc2ccccc12 | -3 | 7 | -2 | 8 | x | x
CC(=O)Nc1sc(NC(=O)c2ccco2)nc1-c1cccs1 | -6 | -1 | -1 | -13 | x | x
CCCc1nc2c(C)cc(Br)cn2c1Cc1cccc(Cl)c1 | -6 | 13 | x | -14 | x | x
Cc1cc2oc3ccc(NCCCn4ccnc4)cc3c(=O)c2cc1C | -4 | 79* | -5 | 115* | 127* | +
COc1ccc(Cc2ccccc2C(=O)O)cc1 | -5 | -7 | 2 | 9 | x | x
CCN1CCN(Cc2ccc(NC(=O)c3cccc(-c4ccc5nc(NC(=O)C6CC6)sc5n4)c3)cc2C(F)(F)F)CC1 | 1 | 27* | x | 57* | 40* | 51*
C[C@@H]1COc2cc(N3CCCCC3)ccc2S(=O)(=O)N1 | 3 | -11 | x | 6 | x | x
COc1ccc(OC)c(C=NNC(=O)NN=Cc2cc(OC)ccc2OC)c1 | 2 | 42* | -1 | 57* | 96* | 92*
COc1ccc(CNC(=O)N(C)C[C@@H]2OCc3ccccc3-c3c(n(C)c4ccccc34)C(=O)N([C@@H](C)CO)C[C@@H]2C)cc1 | 0 | 14 | x | -6 | x | x
CCOc1cc(C2C(C(=O)N3CCCCC3)=C(C)NC3=C2C(=O)CC(C)(C)C3)ccc1O (stereo not given) | -3 | -12 | -3 | -5 | x | x
SMILES | GalR3 antag | ASAP1 GAP inh | Rin1-Abl PPI inh | ARFGAP1 inh | ASAP1 GAP conf | ARFGAP1 confirm
COc1ccc(C(=O)Nc2nnc(SCC(=O)Nc3ccc(NC(C)=O)cc3)s2)c(OC)c1 | 2 | 39* | -1 | 52* | 82* | 122*
COCCNC(=S)N=Nc1c(O)[nH]c2ccc([N+](=O)[O-])cc12 | -7 | 30* | -3 | 2 | 41* | x
COC(=O)C1=C(C)N(C)C(=NCc2ccc(OC)cc2)NC1c1cccc(C(F)(F)F)c1 (stereo not given) | -6 | -1 | x | 5 | x | x
Cc1ccc(-c2nc(Nc3cccc(O)c3)c3ccccc3n2)cc1 | -10 | 29* | 2 | 20 | 19 | x
COCc1[nH]nc2c1C(c1ccc(C)cc1)N(Cc1ccccc1)C2=O (stereo not given) | -7 | 10 | x | 1 | x | x
O=C(/C=C/c1ccco1)Nc1ccc(-c2nc3ccccc3[nH]2)cc1 | 3 | 28* | -1 | 88* | 71* | 139*
COc1ccccc1-c1csc(-n2ncc(C#N)c2N)n1 | -8 | 41* | 1 | 39* | 66* | 111*
COc1cccc2sc3ccc(NCCC4CCCN4C)cc3c(=O)c12 (stereo not given) | -6 | 19 | -21 | 8 | x | x
COc1ccc(NC(=O)c2cccc3c(-c4cccnc4)coc23)cc1 | -1 | 32* | -1 | 26* | 18 | 14
CCN(CC)CCOC(=O)c1ccc(N/C=C(/C#N)c2nc(-c3cc4ccccc4oc3=O)cs2)cc1 | -4 | 72* | -2 | 84* | 99* | 134*
CC(=O)Nc1cccc(-c2ccnc3c2CC(C(=O)NCc2ccncc2)O3)c1 (stereo not given) | 0 | 11 | -3 | 4 | x | x
Cn1c(=O)c2c(nc(NCCCN3CCOCC3)n2Cc2ccc(Cl)c(Cl)c2)n(C)c1=O | 10 | 11 | x | 8 | x | x
O=C(CSc1ccc(-c2ccc3c(c2)OCO3)nn1)Nc1nccs1 | -5 | 132* | 2 | 46* | 75* | 135*
CCOC(=O)C1=C(C(=O)OCC)C2N(Cc3ccc(C#N)cc3)c3ccccc3[C@@]23C[C@@H](C(=O)OC)N(S(=O)(=O)c2cccs2)C3=N1 (stereo not given in full) | 0 | -9 | x | -2 | x | x
CCOC(=O)c1c(C)[nH]c(C(=O)COC(=O)/C=C/c2cccc(OC)c2OC)c1C | 2 | -4 | -1 | 9 | x | x
COC(=O)N1Cc2ccnnc2CC1c1ccccc1-c1ccc(OC)cc1 (stereo not given) | -8 | -6 | x | -4 | x | x
CCCCOc1cccc2c(=O)n(CC(=O)Nc3ccc4c(c3)OCCO4)ccc12 | -5 | 35* | 0 | 25* | 34* | 38*
O=C1[C@H](c2ccccc2)[C@@H](c2ccncc2)N1c1ccncc1 | -8 | 13 | x | 5 | x | x
CC(=O)Nc1cc(-c2ccc(N3CCN(C)CC3)cc2)cn2c(-c3cccc(C(C)=O)c3)cnc12 | -3 | 54* | -5 | 38* | 95* | 82*
Cc1cc(C)c(C)c(S(=O)(=O)N2CCSCC2)c1C | -10 | 25* | -1 | -2 | 5 | x
O=C(N/N=C/c1ccc(Br)s1)c1ccco1 | -3 | -5 | -3 | -8 | x | x
